These results are taken from ChEMBL document CHEMBL3632613, “Pharmacokinetic, pharmacodynamic and metabolic characterization of a brain retentive microtubule (MT)-stabilizing triazolopyrimidine” (Bioorg Med Chem Lett, 2015).

Molecules are shown by their SMILES. Calls of active or inactive are those of the source.

In general, half-life refers to the time needed for the level to fall by half in the phase considered. High values mean slow decline, low ones rapid decline.

Data set [1] has as its system QBI293. Description: Cytotoxic activity against human QBI293 cells assessed as reduction in cel viability incubated for 24 hrs by alamar blue assay. Type of data set: functional, cell-based. The gist of the method: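 QBI293 cells seeded 10,000/well, grown overnight at 37°C, 5% CO2, then exposed in triplicate to a nM–µM range (diluted from 20 mM DMSO stocks; 0.25% DMSO vehicle as 0% toxicity, 100 µM tubercidin as 100%) for 18 h. Alamar Blue was then added at 10% of well volume for another 6 h. Fluorescence read at ex 550/em 590 nm. Percent cytotoxicity was derived from RFUs.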
A general note: Alamar Blue is a resazurin reagent that responds to reducing activity.

The test system of data set [2] is QBI293. Description: Stabilization of microtubule in human QBI293 cells assessed as increase in acetylated alpha-tubulin up to 1 uM incubated for 4 hrs. It is filed as cell-based.
Data set [3] can be described thus: Retention time of the compound in mouse liver microsomes by LC-MS/MS method. Type of data set: ADME. On the technique in general: Liver microsomes are a subcellular fraction often used to study metabolism.
For data set [4], the system named is Plasma. Description: Drug level in mouse plasma treated with at 5 mg/kg, ip cmpound-4 assessed as compound formation. The note with it: in vivo.
In a further data set the test system is Mus musculus. The data set can be described thus: In-vivo stabilization of microtubule in normal mouse assessed as increase in acetylated alpha-tubulin at 5 mg/kg, ip administered as two doses after 1 day. Type of data set: functional, organism-based.
Data set [5] has as its system Brain. Description: Drug level in rat brain at 5 mg/kg, ip administered as two repeated doses separated by 4 hrs interval. Particulars: in vivo. It is filed as ADME, organism-based.
Data set [6] deals with Plasma. The data set can be described thus: Drug metabolism in mouse plasma assessed as formation of (S)-3-(4-(5-chloro-7-((1,1,1-trifluoropropan-2-yl)amino)-[1,2,4]triazolo[1,5-a]pyrimidin-6-yl)-3,5-difluorophenoxy)propanoic acid at 5 mg/kg, ip. The note with it: in vivo.
Data set [7] is described as follows: Half life in rat brain at 5 mg/kg, ip. Type of data set: ADME, organism-based.
For data set [8], the system named is Plasma. Description: Drug metabolism in mouse plasma assessed as formation of (S)-4-(5-chloro-7-((1,1,1-trifluoropropan-2-yl)amino)-[1,2,4]triazolo[1,5-a]pyrimidin-6-yl)-3,5-difluorophenol at 5 mg/kg, ip. The note with it: in vivo.
For data set [9], the system named is Brain. Description: Drug level in rat brain at 5 mg/kg, ip administered as single dose after 4 hrs. It is filed as ADME, organism-based. The note with it: in vivo.
Data set [10] can be described thus: Half life in rat plasma at 5 mg/kg, ip. It is filed as ADME, organism-based.

Regarding `C[C@H](Nc1c(-c2c(F)cc(OCCC(=O)O)cc2F)c(Cl)nc2ncnn12)C(F)(F)F`, the result in the data set on QBI293 [1] was inactive. Further, the inhibition result in the data set on QBI293 [2] was “inactive”. The Retention_time in [3] came out at 6.9 min. The Drug metabolism entry in the data set on Plasma [4] was “metabolite_detected”.

In the case of `C[C@H](Nc1c(-c2c(F)cc(O)cc2F)c(Cl)nc2ncnn12)C(F)(F)F`, the outcome in the data set with QBI293 [1] was inactive. Besides, in the data set on QBI293 [2], the inhibition entry is “inactive”. Further, in [3], the Retention_time is recorded as 6.73 min. Moreover, the Drug metabolism entry in the data set on Plasma [4] is “metabolite_detected”.

On to `C[C@H](Nc1c(-c2c(F)cc(OCCCO)cc2F)c(Cl)nc2ncnn12)C(F)(F)F`, for which the outcome with QBI293 [1] and with Mus musculus was Active. For the same molecule, the inhibition entry in the data set with QBI293 [2] was “Active”. Also, the Drug uptake result with Brain [5] and in the data set on Brain [9] was “Active” in each case. Also, the Retention_time in data set [3] is recorded as 6.91 min. Further, the Drug metabolism entry in the data set with Plasma [6] and with Plasma [8] was “metabolite_detected” in each case. In addition, the half-life was 7 h in [7] and 2.5 h in [10].
